Experimental data from different studies.
Lines come from different studies, so protocols differ.
Target: Mitogen-activated protein kinase kinase kinase kinase 3 (MAP4K3, Homo sapiens, UniProt Q8IVH8)
Sequence (Q8IVH8 1-894, as in one of the studies): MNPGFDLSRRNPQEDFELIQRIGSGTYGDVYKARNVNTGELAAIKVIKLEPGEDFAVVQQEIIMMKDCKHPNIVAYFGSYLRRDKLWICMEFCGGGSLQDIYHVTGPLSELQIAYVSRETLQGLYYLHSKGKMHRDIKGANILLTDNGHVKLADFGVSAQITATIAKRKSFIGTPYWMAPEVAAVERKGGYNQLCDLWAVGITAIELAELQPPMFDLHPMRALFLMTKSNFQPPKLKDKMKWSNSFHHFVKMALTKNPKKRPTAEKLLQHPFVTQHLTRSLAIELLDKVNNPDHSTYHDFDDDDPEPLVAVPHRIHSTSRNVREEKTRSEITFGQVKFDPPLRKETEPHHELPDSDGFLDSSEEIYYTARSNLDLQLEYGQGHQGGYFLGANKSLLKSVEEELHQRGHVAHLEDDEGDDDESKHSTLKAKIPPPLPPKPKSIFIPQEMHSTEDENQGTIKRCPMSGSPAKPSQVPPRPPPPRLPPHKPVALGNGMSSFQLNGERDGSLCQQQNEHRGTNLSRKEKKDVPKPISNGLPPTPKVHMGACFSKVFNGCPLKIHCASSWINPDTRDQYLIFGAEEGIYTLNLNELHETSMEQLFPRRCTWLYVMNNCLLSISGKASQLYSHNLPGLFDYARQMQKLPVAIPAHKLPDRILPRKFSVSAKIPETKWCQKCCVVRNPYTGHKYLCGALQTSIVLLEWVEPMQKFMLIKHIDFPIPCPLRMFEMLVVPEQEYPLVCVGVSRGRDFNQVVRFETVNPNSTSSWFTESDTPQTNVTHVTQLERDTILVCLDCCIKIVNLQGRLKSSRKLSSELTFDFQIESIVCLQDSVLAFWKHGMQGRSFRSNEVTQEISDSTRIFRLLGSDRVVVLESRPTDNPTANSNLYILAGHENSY

With `CCCCC(=O)Nc1ccc(-c2ccc3ncn(CCC)c(=O)c3c2)cn1` the remaining binding was 81% (binding, competition with immobilised ligand; 0.5 µM).
With `C=CC(=O)N1CCC([C@@H]2CCNc3c(C(N)=O)c(-c4ccc(Oc5ccccc5)cc4)nn32)CC1` the inhibition was 14% (enzyme activity, inhibitor; 1 µM).
`COc1ccc2oc(-c3ccc4nc(N)oc4c3)c/c(=N\c3ccccc3NC(=O)CCN)c2c1` has a remaining binding of 113% (binding; 1 µM).
With `C#Cc1cc(-c2cc(Nc3nc(N[C@@H](C)c4ccc(F)cn4)ncc3Cl)n[nH]2)ccc1C=O` the inhibition was 45.4% (enzyme activity, inhibitor; 0.2 µM).
For `C[C@H]1CC[C@H](n2c3cnccc3c3cnc(Nc4ccc5c(n4)CCN(C(=O)CO)C5)nc32)CC1`, the remaining binding was 100% (binding, competition with immobilised ligand; 1 µM).
With `C1=C/COCc2cc(ccc2OCCN2CCCC2)Nc2nccc(n2)-c2cccc(c2)COC/1` the remaining signal was 80% (cell-free assay; 0.1 µM).
For `Cc1ccc(NC(=O)c2ccnc(C(F)(F)F)c2)cc1-c1cc(OCCO)nc(N2CCOCC2)c1`, the remaining binding was 100% (binding, competition with immobilised ligand; 1 µM).
With `CO[C@@H]1[C@H](N(C)C(=O)c2ccccc2)C[C@H]2O[C@]1(C)n1c3ccccc3c3c4c(c5c6ccccc6n2c5c31)C(=O)NC4` the inhibition was 77% (enzyme activity, inhibitor; 1 µM).
